Results taken from ChEMBL document CHEMBL3272331, “Diacridines, bifunctional intercalators. Chemistry and antitumor activity” (J Med Chem, 1978).

What was measured:
Mus musculus = assay: Toxicity in mouse P388 cells allografted BDF/1 mouse consecutively administered on day 1 to day 9 post challenge measured on day 5; assay type: organism-based
P388 [1] = assay: Growth inhibition of mouse P388 cells by in vitro assay; assay type: functional, cell-based; conditions: read-out: I50
How it was run: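 P-388 murine leukemia cells kept in suspension culture were incubated with a range of diacridine concentrations. The concentration that reduced the rate of cell growth by 50% was taken as the I50.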

P388 [2] = assay: Antitumor activity against mouse P388 cells allografted in BDF/1 mouse assessed as increase in life span at optimal dose consecutively administered on day 1 to day 9 post challenge relative to control; assay type: functional
How it was run: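 P-388 tumour passaged as ascites in DBA/2 mice; 1×10^6 ascites cells given ip to BDF/1 mice on day 0. Drug given daily for 9 consecutive days from day 1 to groups of six mice at 20, 10, 5, 2.5, 1.25 and 0.625 mg/kg/day. Day of death recorded; % ILS calculated from treated vs control life spans; dose giving optimal % ILS reported.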

Row | SMILES | LD10 (Mus musculus) | IC50 (P388 [1]) | ILS (P388 [2])
1 | COc1ccc2c(NCCCCCCNc3c4ccccc4nc4cc(OC)ccc34)c3ccccc3nc2c1 | 9.5 mg/kg/day | 0.24 µM | 71%
2 | c1ccc2c(NCCCCCCCNc3c4ccccc4nc4ccccc34)c3ccccc3nc2c1 | 12.5 mg/kg/day | 0.32 µM | 67%
3 | c1ccc2c(NCCCCCNc3c4ccccc4nc4ccccc34)c3ccccc3nc2c1 | 12.5 mg/kg/day |  | 36%
4 | c1ccc2c(NCCCCCCCCCCCCNc3c4ccccc4nc4ccccc34)c3ccccc3nc2c1 | 6.5 mg/kg/day | 0.32 µM | 10%
5 | CCc1cccc2c(NCCNc3c4ccccc4nc4c(CC)cccc34)c3ccccc3nc12 | 16 mg/kg/day |  | 20%
6 | CCc1cccc2c(NCCCCNc3c4ccccc4nc4c(CC)cccc34)c3ccccc3nc12 | 7.4 mg/kg/day |  | 10%
7 | Cl.Nc1ccc2c(NCCCCCCNc3c4ccccc4nc4cc(N)ccc34)c3ccccc3nc2c1 | > 20 mg/kg/day | 0.21 µM | 47%
8 | CCc1cccc2c(NCCCCCCNc3c4ccccc4nc4c(CC)cccc34)c3ccccc3nc12 | 16 mg/kg/day | 0.23 µM | 43%
9 | O=[N+]([O-])c1ccc2c(NCCCCCCNc3c4ccccc4nc4cc([N+](=O)[O-])ccc34)c3ccccc3nc2c1 | > 20 mg/kg/day | 0.48 µM | 37%
10 | COc1ccc2nc3ccccc3c(NCCCCCCNc3c4ccccc4nc4ccc(OC)cc34)c2c1 | 8.6 mg/kg/day | 0.32 µM | 25%
11 | CCCOc1ccc2c(NCCCCCCNc3c4ccccc4nc4cc(OCCC)ccc34)c3ccccc3nc2c1 | 6.8 mg/kg/day | 0.32 µM | 37%
12 | COc1cccc2c(NCCCCCCNc3c4ccccc4nc4c(OC)cccc34)c3ccccc3nc12 | 12.5 mg/kg/day | 0.19 µM | 62%
13 | CCCCOc1cccc2c(NCCCCCCNc3c4ccccc4nc4c(OCCCC)cccc34)c3ccccc3nc12 | 6.5 mg/kg/day | 0.36 µM | 7%
14 | CCc1cccc2c(NCCCCCCCCNc3c4ccccc4nc4c(CC)cccc34)c3ccccc3nc12 | 12 mg/kg/day | 0.23 µM | 42%
15 | COc1ccc2nc3ccccc3c(NCCCCCCCCNc3c4ccccc4nc4ccc(OC)cc34)c2c1 | 6 mg/kg/day | 0.19 µM | 30%
16 | COc1ccc2c(NCCCCCCCCNc3c4ccccc4nc4cc(OC)ccc34)c3ccccc3nc2c1 | 10.5 mg/kg/day |  | 84%
17 | COc1cccc2c(NCCCCCCCCNc3c4ccccc4nc4c(OC)cccc34)c3ccccc3nc12 | 13.5 mg/kg/day | 0.29 µM | 89%
18 | COc1ccc2c(NCCCCCCCCNc3c4ccc(OC)cc4nc4c(OC)cccc34)c3cccc(OC)c3nc2c1 | 13 mg/kg/day | 0.42 µM | 66%
19 | COc1ccc2c(NCCCCCCCCNc3c4ccc(OC)cc4nc4ccc(Cl)cc34)c3cc(Cl)ccc3nc2c1 | 7 mg/kg/day | 0.16 µM | 18%
20 | COc1ccc2c(NCCCCCCCCNc3c4ccc(Cl)cc4nc4cc(OC)ccc34)c3ccc(Cl)cc3nc2c1.Cl | > 20 mg/kg/day |  | 17%
21 | CCOc1cccc2c(NCCCCCCCCNc3c4ccccc4nc4c(OCC)cccc34)c3ccccc3nc12 | 13.5 mg/kg/day |  | 76%
22 | CCCOc1ccc2c(NCCCCCCCCNc3c4ccccc4nc4cc(OCCC)ccc34)c3ccccc3nc2c1 | 5.5 mg/kg/day | 0.21 µM | 63%
23 | Cl.Nc1ccc2c(NCCCCCCCCNc3c4ccccc4nc4cc(N)ccc34)c3ccccc3nc2c1 | > 20 mg/kg/day |  | 58%
24 | O=[N+]([O-])c1ccc2c(NCCCCCCCCNc3c4ccccc4nc4cc([N+](=O)[O-])ccc34)c3ccccc3nc2c1 | > 20 mg/kg/day | 0.33 µM | 45%
25 | COc1ccc2c(NCCCCCCCCNc3c4ccc(OC)cc4nc4cc([N+](=O)[O-])ccc34)c3ccc([N+](=O)[O-])cc3nc2c1 | > 20 mg/kg/day |  | 21%

Row | SMILES | LD10 (Mus musculus) | IC50 (P388 [1]) | ILS (P388 [2])
26 | Clc1ccc2c(NCCCCCCCCNc3c4ccccc4nc4cc(Cl)ccc34)c3ccccc3nc2c1 | > 20 mg/kg/day | 0.23 µM | 29%
27 | Brc1ccc2c(NCCCCCCCCNc3c4ccccc4nc4cc(Br)ccc34)c3ccccc3nc2c1 | > 20 mg/kg/day | 0.21 µM | 9%
28 | CSc1ccc2c(NCCCCCCCCNc3c4ccccc4nc4cc(SC)ccc34)c3ccccc3nc2c1.Cl | 8 mg/kg/day | 0.37 µM | 27%
29 | CSc1cccc2c(NCCCCCCCCNc3c4ccccc4nc4c(SC)cccc34)c3ccccc3nc12 | > 20 mg/kg/day | 0.86 µM | 13%
30 | CCCCOc1cccc2c(NCCCCCCCCNc3c4ccccc4nc4c(OCCCC)cccc34)c3ccccc3nc12 | 7.6 mg/kg/day | 0.19 µM | 7%
31 | CCc1cccc2c(NCCCCCCCCCCNc3c4ccccc4nc4c(CC)cccc34)c3ccccc3nc12 | 13 mg/kg/day | 0.15 µM | 33%
32 | c1ccc2c(NCCCCCCCCCCNc3c4ccccc4nc4ncccc34)c3cccnc3nc2c1 |  |  | 22%
33 | c1ccc2c(NCCCCCCCCCCCCNc3c4ccccc4nc4ncccc34)c3cccnc3nc2c1 |  |  | 10%
34 | COc1ccc2c(NCCNc3c4ccccc4nc4cc(OC)ccc34)c3ccccc3nc2c1.Cl | 7.2 mg/kg/day |  | 0%
35 | CCCCOc1cccc2c(NCCNc3c4ccccc4nc4c(OCCCC)cccc34)c3ccccc3nc12 | 12.5 mg/kg/day |  | 9%
36 | COc1ccc2c(NCCCCNc3c4ccccc4nc4cc(OC)ccc34)c3ccccc3nc2c1.Cl | > 20 mg/kg/day |  | 10%
37 | CCCOc1cccc2c(NCCCCNc3c4ccccc4nc4c(OCCC)cccc34)c3ccccc3nc12.Cl | 9.8 mg/kg/day |  | 9%
38 | Cl.Nc1ccc2nc3ccccc3c(NCCCCCCCCNc3c4ccccc4nc4ccc(N)cc34)c2c1 | > 20 mg/kg/day |  | 60%
39 | Cc1ccc2c(NCCCCCCCCNc3c4ccccc4nc4cc(C)ccc34)c3ccccc3nc2c1.Cl | 7.3 mg/kg/day |  | 59%
40 | Cc1ccc2c(NCCCCCCCCNc3c4ccccc4nc4c(C)c(C)ccc34)c3ccccc3nc2c1C.Cl | 8 mg/kg/day |  | 60%
41 | COc1ccc(C)c2c(NCCCCCCCCNc3c4ccccc4nc4c(OC)ccc(C)c34)c3ccccc3nc12.Cl | 12.5 mg/kg/day |  | 20%
42 | COc1cccc2c(NCCCCCCCCNc3c4ccc([N+](=O)[O-])cc4nc4c(OC)cccc34)c3ccc([N+](=O)[O-])cc3nc12.Cl | > 20 mg/kg/day |  | 86%
43 | COc1ccc2c(NCCCCCCCCCCNc3c4ccccc4nc4cc(OC)ccc34)c3ccccc3nc2c1.Cl | 8 mg/kg/day |  | 55%
44 | COc1ccc2nc3cc(Cl)ccc3c(NCCCCCCCCNc3c4ccc(Cl)cc4nc4ccc(OC)cc34)c2c1 | > 20 mg/kg/day |  | 9%
45 | c1ccc2c(NCCCCCCNc3c4ccccc4nc4ccccc34)c3ccccc3nc2c1 | 9 mg/kg/day | 0.38 µM | 54%
46 | c1ccc2c(NCCCCNc3c4ccccc4nc4ccccc34)c3ccccc3nc2c1 | 11 mg/kg/day | 2.71 µM | 13%
47 | c1ccc2c(NCCCCCCCCCCNc3c4ccccc4nc4ccccc34)c3ccccc3nc2c1 | 7 mg/kg/day | 0.38 µM | 33%
48 | c1ccc2c(NCCCCCCCCNc3c4ccccc4nc4ccccc34)c3ccccc3nc2c1 | 13.5 mg/kg/day | 0.32 µM | 60%
49 | c1ccc2c(NCCNc3c4ccccc4nc4ccccc34)c3ccccc3nc2c1 | 4.3 mg/kg/day | 1.42 µM | 7%
